From ChEMBL document CHEMBL1127678, “Dianilinophthalimides: potent and selective, ATP-competitive inhibitors of the EGF-receptor protein tyrosine kinase” (J Med Chem, 1994)
pIC50: −log10 of the molar value.

Columns and labels:
[1] = molecular target: T1, Platelet-derived growth factor receptor (Mus musculus, UniProt P05622+P26618); test: (§1) Inhibition of PDGF-dependent autophosphorylation of PDGF-R in mouse BALB/c3T3 cells; assay type: functional, cell-based
[2] = molecular target: Protein kinase C (PKC); test: Inhibitory activity was determined against protein kinase C (PKC) from porcine brain; design: species or system Sus scrofa
[3] = molecular target: cAMP-dependent protein kinase alpha-catalytic subunit (Oryctolagus cuniculus, UniProt Q95J97); test: Inhibitory activity was determined against protein kinase A (PKA) of rabbit
Outline: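 PKA from rabbit muscle, kemptide (0.1 mg/mL) as substrate; compounds in DMSO (1% final).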

[4] = Inhibition of BALB/MK mouse epidermal keratinocyte proliferation; assay type: functional
Outline: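 Mouse BALB/MK keratinocytes (EGF-dependent; kept in calcium-free DMEM/HAM's F12 1:1 with 5% FCS and EGF 5 ng/mL), 10^4 cells/well, seeded and incubated overnight. Serial dilutions added in DMSO (1% final), then 5-day incubation. Cell number by methylene blue staining.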

[5] = molecular target: Proto-oncogene tyrosine-protein kinase Src (Homo sapiens, UniProt P12931); test: Inhibitory activity against c-src tyrosine kinase
Sequence of Proto-oncogene tyrosine-protein kinase Src (P12931 2-536 limits assumed): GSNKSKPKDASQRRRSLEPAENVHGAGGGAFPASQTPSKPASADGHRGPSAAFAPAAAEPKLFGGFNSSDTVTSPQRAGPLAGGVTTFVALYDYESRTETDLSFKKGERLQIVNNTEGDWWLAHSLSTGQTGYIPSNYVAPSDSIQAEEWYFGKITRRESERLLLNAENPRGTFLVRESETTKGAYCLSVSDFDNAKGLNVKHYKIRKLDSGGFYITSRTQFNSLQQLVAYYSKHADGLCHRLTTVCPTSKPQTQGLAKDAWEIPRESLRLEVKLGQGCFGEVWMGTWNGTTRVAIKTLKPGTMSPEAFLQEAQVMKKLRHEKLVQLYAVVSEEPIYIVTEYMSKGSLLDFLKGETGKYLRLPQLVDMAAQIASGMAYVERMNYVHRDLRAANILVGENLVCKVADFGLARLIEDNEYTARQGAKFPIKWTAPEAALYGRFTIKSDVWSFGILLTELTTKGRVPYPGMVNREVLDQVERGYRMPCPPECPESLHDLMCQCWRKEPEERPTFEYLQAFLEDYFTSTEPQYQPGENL

[6] = molecular target: Tyrosine-protein kinase ABL (Homo sapiens, UniProt P00519+P42684); test: Inhibitory activity against v-abl tyrosine kinase; assay type: protein assay
[7] = molecular target: T1, Platelet-derived growth factor receptor; test: as §1; assay type: functional, cell-based; remark: listed apart in the source
Outline: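 Confluent BALB/c 3T3 cells (collagen-coated wells, 3–5 days, no medium change) in DMEM with 1 mg/mL BSA; serially diluted compound for 2 h, then PDGF 50 ng/mL for 10 min. Cells were methanol-fixed, and phosphotyrosine was detected by ELISA (anti-pTyr 4G10, ABC-AP, p-nitrophenyl phosphate, 405 nm).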

[8] = molecular target: Epidermal growth factor receptor (Homo sapiens, UniProt P00533); test: Inhibitory activity against recombinant tyrosine kinase EGF-R (EGF-R ICD)
Sequence of Epidermal growth factor receptor (P00533 whole entry): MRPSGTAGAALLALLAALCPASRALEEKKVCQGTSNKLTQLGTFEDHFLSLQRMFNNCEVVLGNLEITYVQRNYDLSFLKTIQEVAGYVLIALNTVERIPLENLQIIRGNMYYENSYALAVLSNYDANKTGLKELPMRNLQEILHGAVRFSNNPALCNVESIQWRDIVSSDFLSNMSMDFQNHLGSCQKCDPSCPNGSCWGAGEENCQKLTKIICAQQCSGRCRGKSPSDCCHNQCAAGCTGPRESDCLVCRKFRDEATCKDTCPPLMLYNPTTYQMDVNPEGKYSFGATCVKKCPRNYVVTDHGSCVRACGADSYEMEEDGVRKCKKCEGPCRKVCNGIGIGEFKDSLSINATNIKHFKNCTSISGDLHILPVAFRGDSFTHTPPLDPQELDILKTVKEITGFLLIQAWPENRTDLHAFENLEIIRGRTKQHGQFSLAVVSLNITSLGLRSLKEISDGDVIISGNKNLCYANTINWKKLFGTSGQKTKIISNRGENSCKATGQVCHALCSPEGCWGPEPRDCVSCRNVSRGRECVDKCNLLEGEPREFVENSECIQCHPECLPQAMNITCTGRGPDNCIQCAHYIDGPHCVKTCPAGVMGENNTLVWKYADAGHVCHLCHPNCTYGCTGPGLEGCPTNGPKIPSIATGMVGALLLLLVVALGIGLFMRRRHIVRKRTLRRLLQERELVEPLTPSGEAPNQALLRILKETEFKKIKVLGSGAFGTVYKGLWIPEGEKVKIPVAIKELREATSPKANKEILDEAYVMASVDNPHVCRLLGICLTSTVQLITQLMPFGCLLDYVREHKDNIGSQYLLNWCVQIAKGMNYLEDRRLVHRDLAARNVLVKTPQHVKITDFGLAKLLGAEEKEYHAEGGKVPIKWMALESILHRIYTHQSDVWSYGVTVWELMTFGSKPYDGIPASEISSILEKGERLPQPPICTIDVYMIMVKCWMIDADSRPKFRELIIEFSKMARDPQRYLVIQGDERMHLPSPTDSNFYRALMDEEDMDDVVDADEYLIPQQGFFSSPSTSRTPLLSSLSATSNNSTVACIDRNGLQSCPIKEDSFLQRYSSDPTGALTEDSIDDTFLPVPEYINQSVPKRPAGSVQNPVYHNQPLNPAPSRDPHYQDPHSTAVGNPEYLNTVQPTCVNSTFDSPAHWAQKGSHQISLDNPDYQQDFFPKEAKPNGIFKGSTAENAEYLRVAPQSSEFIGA

Row | Compound | pIC50 [1] | IC50 [2] | pIC50 [3] | pIC50 [4] | pIC50 [5] | IC50 [6] | pIC50 [7] | pIC50 [8]
1 | CN1C(=O)c2cc(Nc3ccccc3)c(Nc3ccccc3)cc2C1=O | < 4.00 | > 100 µM | < 3.30 | – | – | – | – | –
2 | O=C1c2cc(Nc3ccccc3)c(Nc3ccccc3)cc2C(=O)N1c1ccccc1 | < 4.00 | > 100 µM | < 3.30 | < 4.30 | – | – | – | –
3 | O=C1NC(=O)c2cc(Nc3ccc(-c4ccccc4)cc3)c(Nc3ccc(-c4ccccc4)cc3)cc21 | < 4.00 | > 500 µM | < 3.30 | – | – | – | – | –
4 | O=C1NC(=O)c2cc3c(cc21)N(c1ccccc1)CCN3c1ccccc1 | – | 270 µM | < 3.30 | – | < 4.30 | > 50 µM | – | –
5 | CCN(CC)c1ccc(Nc2cc3c(cc2Nc2ccc(N(CC)CC)cc2)C(=O)NC3=O)cc1 | – | > 500 µM | < 3.30 | – | < 4.00 | > 50 µM | – | –
6 | CN(c1ccccc1)c1cc2c(cc1N(C)c1ccccc1)C(=O)NC2=O | – | > 500 µM | < 3.30 | – | < 4.00 | > 50 µM | – | –
7 | O=C1NC(=O)c2cc(Nc3ccc(I)cc3)c(Nc3ccc(I)cc3)cc21 | – | > 500 µM | < 3.30 | – | – | – | – | –
8 | COc1ccc(Nc2cc3c(cc2Nc2ccc(OC)cc2)C(=O)NC3=O)cc1 | < 4.00 | 460 µM | < 3.30 | – | – | > 50 µM | – | –
9 | COc1ccc(Nc2cc3c(cc2Nc2ccccc2)C(=O)NC3=O)cc1 | < 4.00 | > 100 µM | < 3.30 | – | 4.19 | > 100 µM | – | –
10 | O=C1NC(=O)c2cc(Nc3ccccc3)c(Nc3ccccc3)cc21 [DAPH] | – | 80 µM | < 3.30 | – | 4.80 | > 50 µM | 4.00 | –
11 | O=C1NC(=O)c2cc(Nc3ccc(F)cc3)c(Nc3ccc(F)cc3)cc21 [CGP-53353] | 4.00 | 32 µM | < 3.30 | – | 4.30 | > 50 µM | – | –
12 | O=C1NC(=O)c2cc(Nc3ccc(O)cc3)c(Nc3ccc(O)cc3)cc21 | – | 75 µM | < 3.30 | – | 5.10 | 12 µM | – | –
13 | CC(=O)N(c1ccccc1)c1cc2c(cc1Nc1ccccc1)C(=O)NC2=O | < 4.00 | > 100 µM | < 3.30 | – | – | – | – | –
14 | COC(=O)c1cc(Nc2ccccc2)c(Nc2ccccc2)cc1C(=O)OC | – | > 500 µM | < 3.30 | – | – | – | – | –
15 | O=C1NC(=O)C(c2c[nH]c3ccccc23)=C1c1c[nH]c2ccccc12 [RO-316233] | – | 0.19 µM | – | – | – | 20 µM | – | –
16 | Cc1ccc(Nc2cc3c(cc2Nc2ccc(C)cc2)C(=O)NC3=O)cc1 | < 4.00 | > 100 µM | < 3.30 | – | < 4.00 | > 100 µM | – | –
17 | COC(=O)c1cc(Nc2ccc(F)cc2)c(Nc2ccc(F)cc2)cc1C(=O)OC | – | > 500 µM | < 3.30 | – | – | – | – | –
18 | CN(c1ccccc1)c1cc2c(cc1Nc1ccccc1)C(=O)NC2=O | – | > 500 µM | < 3.30 | – | 6.00 | > 50 µM | – | –
19 | O=C1NC(=O)c2cc(Sc3ccccc3)c(Sc3ccccc3)cc21 | – | > 50 µM | < 3.30 | – | – | – | – | –
20 | N#Cc1ccc(Nc2cc3c(cc2Nc2ccc(C#N)cc2)C(=O)NC3=O)cc1 | – | > 100 µM | < 3.30 | – | – | – | – | –
21 | O=C1NC(=O)c2cc(NC3CCCCC3)c(NC3CCCCC3)cc21 | – | > 100 µM | < 3.30 | – | < 4.30 | > 50 µM | – | < 4.30
22 | O=C1NC(=O)c2c1c1c3ccccc3[nH]c1c1[nH]c3ccccc3c21 [STAUROSPORINE AGLYCON] | – | – | < 5.00 | – | – | – | – | –
